The text below walks through data of ChEMBL document CHEMBL3351280, “Exploration and pharmacokinetic profiling of phenylalanine based carbamates as novel substance p 1-7 analogues” (ACS Med Chem Lett, 2014).

Peptide text beside a SMILES is read from it.

Series [1] deals with Plasma. Kind of series: Drug recovery in rat plasma at 10 uM. Format: ADME, cell-free.
Series [2] can be described thus: Drug recovery in rat brain at 10 uM. The class given is ADME, tissue-based. As to conditions: read-out: Drug recovery.
Another series deals with Cytochrome P450 3A4 (Homo sapiens, UniProt P08684). Put plainly: Inhibition of CYP3A4 (unknown origin). The class given is ADME.
Series [3] in a line: Apparent permeability from apical to basolateral side in human Caco2 cells. Format: ADME, cell-based. As to conditions: Caco-2. A digest of the protocol: (§1)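 Caco-2 monolayers; apparent permeability coefficients (Papp) calculated from transport rates in the apical-to-basolateral and basolateral-to-apical directions. Efflux ratio is Papp(b–a)/Papp(a–b). Values are given as mean ± SD.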
In general terms: Caco-2 monolayers are a common model of the intestinal barrier.

A short description of series [4]: Fraction unbound in rat brain at 10 uM. Format: ADME, tissue-based.
In the next series the target is Cytochrome P450 2C9 (Homo sapiens, UniProt P11712). Kind of series: Inhibition of CYP2C9 (unknown origin). The class given is ADME.
For the next series, the system named is Brain. Kind of series: Unbound brain volume of distribution in rat at 10 uM. The class given is ADME, tissue-based. As to conditions: in vivo.
Series [5] in a line: Intrinsic clearance in rat microsomes. Format: ADME, Microsome.
The nature of series [6]: Fraction unbound in rat plasma at 10 uM. Format: ADME, cell-free.
For a further series, the target named is T1, Cytochrome P450 1A2 (Homo sapiens, UniProt P05177).
T1 sequence (P05177 whole entry): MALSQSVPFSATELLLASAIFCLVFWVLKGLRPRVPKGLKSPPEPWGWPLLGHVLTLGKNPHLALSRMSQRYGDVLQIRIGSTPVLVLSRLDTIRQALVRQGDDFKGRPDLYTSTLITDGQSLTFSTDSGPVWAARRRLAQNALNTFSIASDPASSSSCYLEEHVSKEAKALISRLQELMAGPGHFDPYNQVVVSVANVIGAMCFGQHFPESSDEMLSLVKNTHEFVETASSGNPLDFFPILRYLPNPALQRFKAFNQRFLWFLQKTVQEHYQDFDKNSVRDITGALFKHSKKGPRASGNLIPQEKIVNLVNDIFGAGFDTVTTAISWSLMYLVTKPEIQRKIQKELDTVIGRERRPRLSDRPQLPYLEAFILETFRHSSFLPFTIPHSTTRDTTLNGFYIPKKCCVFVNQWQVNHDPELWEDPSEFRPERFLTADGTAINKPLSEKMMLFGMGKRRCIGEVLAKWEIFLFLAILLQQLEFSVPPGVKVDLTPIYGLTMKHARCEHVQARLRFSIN
Kind of series: Inhibition of CYP1A2 (unknown origin). The class given is ADME.

Series [7] in a line: Intrinsic clearance in human microsomes. Format: ADME, Microsome.
A further series relates to Hepatocyte. Kind of series: Intrinsic clearance in rat hepatocytes. Format: ADME, cell-based.
Series [8] can be described thus: Fraction unbound in human plasma at 10 uM. The class given is ADME, cell-free. An outline of the steps:
(§2)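 Human plasma protein binding was measured by equilibrium dialysis. The read-outs were fraction unbound and mass recovery.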

Series [9] is described as follows: Efflux ratio of apparent permeability from basolateral to apical side to apical to basolateral side of human Caco2 cells. The class given is ADME, cell-based. The following applies: Caco-2. An outline of the steps:
as §1

For a further series, the target named is Cytochrome P450 2D6 (Homo sapiens, UniProt P10635). Put plainly: Inhibition of CYP2D6 (unknown origin). Format: ADME.
Series [10] deals with Plasma. Put plainly: Drug recovery in human plasma at 10 uM. The class given is ADME, cell-free. A digest of the protocol:
as §2

The nature of series [11]: in vitro. As to conditions: human, Caco-2.
A short description of series [12]: in vitro. The following applies: human, Caco-2. The source holds these as a separate data set.
Series [13] in a line: Half life in rat plasma at 25 uM. The class given is ADME, cell-free.
The test system of the next series is PepT1. Put plainly: in vitro. The following applies: chinese hamster, CHO-PepT1 cells and CHO-K1 cells.
Series [14] can be described thus: Half life in human plasma at 25 uM. Format: ADME, cell-free.
Series [15] is described as follows: in vitro. As to conditions: human, Caco-2. This is another data set of the same source.
The nature of series [16]: Drug uptake in CHOK1 cells at 25 uM. As to conditions: chinese hamster, cho-k1, 25 µM. The class given is ADME, cell-based, Cricetulus griseus.
Series [17] deals with T2, Solute carrier family 15 member 1 (Homo sapiens, UniProt P46059).
T2 sequence (P46059 whole entry): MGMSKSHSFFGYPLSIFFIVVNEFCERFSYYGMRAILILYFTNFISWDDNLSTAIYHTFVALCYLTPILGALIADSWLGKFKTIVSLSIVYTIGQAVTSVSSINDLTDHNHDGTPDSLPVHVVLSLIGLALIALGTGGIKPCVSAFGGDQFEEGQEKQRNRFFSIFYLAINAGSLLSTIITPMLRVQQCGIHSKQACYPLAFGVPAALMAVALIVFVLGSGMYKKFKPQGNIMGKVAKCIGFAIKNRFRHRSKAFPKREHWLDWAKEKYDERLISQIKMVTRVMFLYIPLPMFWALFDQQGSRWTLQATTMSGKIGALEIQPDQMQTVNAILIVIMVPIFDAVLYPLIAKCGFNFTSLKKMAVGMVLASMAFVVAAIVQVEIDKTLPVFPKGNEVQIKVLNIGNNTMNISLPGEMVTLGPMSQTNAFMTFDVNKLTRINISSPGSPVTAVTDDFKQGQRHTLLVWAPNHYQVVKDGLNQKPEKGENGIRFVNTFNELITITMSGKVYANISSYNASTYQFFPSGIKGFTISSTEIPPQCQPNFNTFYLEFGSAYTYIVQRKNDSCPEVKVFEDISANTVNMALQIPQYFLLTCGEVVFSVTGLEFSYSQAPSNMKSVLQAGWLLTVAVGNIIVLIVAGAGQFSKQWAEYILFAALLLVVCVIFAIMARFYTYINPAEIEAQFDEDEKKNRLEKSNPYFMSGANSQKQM
Kind of series: Drug uptake in CHO-PepT1 cells expressing PepT1 (unknown origin) assessed as transporter mediated uptake at 25 uM. Format: ADME, cell-based, Cricetulus griseus. As to conditions: chinese hamster, cho-pept1, 25 µM.

A short description of series [18]: Intrinsic clearance in human liver microsomes at 25 uM. The class given is ADME. As to conditions: read-out: CLH.
Series [19] can be described thus: Half life in rat plasma at 100 uM. The class given is ADME, cell-free.
A short description of series [20]: Apparent permeability from basolateral to apical side in human Caco2 cells at 100 uM. The class given is ADME, cell-based. The following applies: Caco-2. A digest of the protocol: (§3)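 Caco-2 monolayers; apparent permeability coefficients (Papp) calculated from transport rates in the apical-to-basolateral and basolateral-to-apical directions. Efflux ratio is Papp(b–a)/Papp(a–b). The test concentration was 100 μM, or 25 μM for poorly soluble compounds after further dilution. Values are given as mean ± SD.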

A short description of series [21]: Drug uptake in CHOK1 cells at 100 uM. As to conditions: chinese hamster, cho-k1, 100 µM. Format: ADME, cell-based, Cricetulus griseus. An outline of the steps: (§4)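 Uptake was measured in CHO-PepT1 cells, which are stably transfected with PepT1, and in CHO-K1 cells as the control. It is expressed as pmol/mg protein/min. […] A PepT1/K1 uptake ratio above 1 was taken to indicate a PepT1 substrate. Values are mean ± SD.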

Series [22] concerns the target T2, Solute carrier family 15 member 1. Kind of series: Drug uptake in CHO-PepT1 cells expressing PepT1 (unknown origin) assessed as transporter mediated uptake at 100 uM. The class given is ADME, cell-based, Cricetulus griseus. As to conditions: chinese hamster, cho-pept1, 100 µM. A digest of the protocol:
as §4

Series [23] in a line: Intrinsic clearance in human liver microsomes at 100 uM. Format: ADME. As to conditions: read-out: CLH. Background: Liver microsomes are vesicles of endoplasmic reticulum, rich in cytochrome P450 enzymes.
Series [24] can be described thus: Apparent permeability from apical to basolateral side in human Caco2 cells at 100 uM. The class given is ADME, cell-based. The following applies: Caco-2. An outline of the steps: as §3
Series [25] in a line: Half life in human plasma at 100 uM. The class given is ADME, cell-free.

Sequence of Cytochrome P450 3A4 (P08684 whole entry): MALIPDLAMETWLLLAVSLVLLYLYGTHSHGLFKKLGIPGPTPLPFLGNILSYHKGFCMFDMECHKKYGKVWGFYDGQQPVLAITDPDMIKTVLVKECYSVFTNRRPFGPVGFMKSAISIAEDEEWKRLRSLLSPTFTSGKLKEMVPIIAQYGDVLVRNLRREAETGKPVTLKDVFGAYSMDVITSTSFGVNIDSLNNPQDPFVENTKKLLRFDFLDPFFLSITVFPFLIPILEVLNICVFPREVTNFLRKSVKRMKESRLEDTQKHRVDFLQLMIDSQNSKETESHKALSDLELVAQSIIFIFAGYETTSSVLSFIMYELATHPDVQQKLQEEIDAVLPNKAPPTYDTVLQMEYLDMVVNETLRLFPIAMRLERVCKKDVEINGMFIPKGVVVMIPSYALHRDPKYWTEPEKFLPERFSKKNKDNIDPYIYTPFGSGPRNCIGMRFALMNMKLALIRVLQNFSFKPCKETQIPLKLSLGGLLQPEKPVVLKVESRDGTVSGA
Sequence of Cytochrome P450 2C9 (P11712 whole entry): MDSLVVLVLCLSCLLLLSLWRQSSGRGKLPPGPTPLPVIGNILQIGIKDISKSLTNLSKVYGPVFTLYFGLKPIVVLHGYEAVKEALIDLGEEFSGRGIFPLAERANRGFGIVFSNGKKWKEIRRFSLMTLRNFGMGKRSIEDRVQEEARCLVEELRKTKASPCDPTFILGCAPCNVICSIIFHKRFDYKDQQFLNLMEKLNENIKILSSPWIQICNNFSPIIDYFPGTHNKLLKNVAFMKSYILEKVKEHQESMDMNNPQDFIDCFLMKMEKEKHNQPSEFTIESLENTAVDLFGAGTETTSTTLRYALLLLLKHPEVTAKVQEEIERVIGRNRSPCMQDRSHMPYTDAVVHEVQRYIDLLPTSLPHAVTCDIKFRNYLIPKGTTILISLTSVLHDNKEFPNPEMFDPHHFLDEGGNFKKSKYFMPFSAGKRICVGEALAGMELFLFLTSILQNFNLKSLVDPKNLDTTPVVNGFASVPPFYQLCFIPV
Sequence of Cytochrome P450 2D6 (P10635 whole entry): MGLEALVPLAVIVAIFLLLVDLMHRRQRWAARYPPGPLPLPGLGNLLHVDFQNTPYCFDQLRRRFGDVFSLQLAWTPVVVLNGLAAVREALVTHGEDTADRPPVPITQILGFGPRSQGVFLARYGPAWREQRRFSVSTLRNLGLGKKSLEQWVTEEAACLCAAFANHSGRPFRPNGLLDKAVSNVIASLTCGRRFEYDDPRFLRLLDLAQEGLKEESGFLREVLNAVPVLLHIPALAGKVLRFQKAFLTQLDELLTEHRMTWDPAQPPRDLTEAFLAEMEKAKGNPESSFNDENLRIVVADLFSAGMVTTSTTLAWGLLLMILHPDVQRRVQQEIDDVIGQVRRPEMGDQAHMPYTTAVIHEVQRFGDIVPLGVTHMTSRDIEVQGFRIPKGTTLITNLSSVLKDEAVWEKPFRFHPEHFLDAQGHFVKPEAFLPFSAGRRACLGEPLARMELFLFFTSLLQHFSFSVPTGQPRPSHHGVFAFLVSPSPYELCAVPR

By Papp A→B is commonly meant how fast a substance crosses the layer from the apical side. As a reminder, the fraction unbound is free concentration divided by total concentration. A lower fraction unbound goes with extensive binding. In general, efflux ratio refers to a quotient of directional permeabilities that is used to spot active efflux. Take `NC(=O)[C@H](Cc1ccccc1)NC(=O)OCc1ccccc1`: the Drug recovery in the series with Plasma [1] is over 70%; with Plasma [10], over 65%. In addition, in series [2], the recovery at 10 µM is over 95%. The INH on Cytochrome P450 3A4, at Cytochrome P450 2C9, on Cytochrome P450 1A2 and on Cytochrome P450 2D6 was over 20 µM throughout. Further, the apical-to-basolateral permeability (Papp A→B) in series [3] was found to be 31 ×10⁻⁶ cm/s. The fraction unbound at 10 µM in [4] came to 0.17; in series [6], 0.18; in series [8], 0.19. The compound further showed a Vdu in the series with Brain of 6 mL/g. Also, the microsomal CLint in series [5] was found to be 21.2 µL/min/mg; in [7] it was 22.6 µL/min/mg. In the series on Hepatocyte, this compound registered a CLH of 39.4 µL/min/mg. Moreover, the efflux ratio in series [9] amounted to 1.
On to `NC(=O)[C@@H]1[C@H](c2ccccc2)CCN1C(=O)[C@@H](N)Cc1ccccc1`, for which the Drug recovery with Plasma [1] and with Plasma [10] was over 95% throughout. The recovery at 10 µM in series [2] was over 95%. In addition, the Vdu in the series on Brain was determined as 3.4 mL/g.
A word on the half-life: it is the time in which the quantity being followed falls by half. A lower half-life goes with rapid decline. A word on the Papp B→A: it is how fast a substance crosses the layer from the basolateral side. As for `N#CNC(=O)[C@H](Cc1ccccc1)NC(=O)OCc1ccccc1`, the efflux ratio at 25 µM in “in vitro [11]” was 1.2. This compound also registered an apical-to-basolateral permeability (Papp A→B) at 25 µM in the series “in vitro [12]” of 52 ×10⁻⁶ cm/s. For the same compound, the half-life at 25 µM is 8.7 h in series [13] and 6.6 h in [14]. In addition, the uptake ratio at 25 µM in the series on PepT1 came to 1. In “in vitro [15]”, this compound returned a basolateral-to-apical permeability (Papp B→A) at 25 µM of 62 ×10⁻⁶ cm/s. Besides, the Drug uptake in series [16] and in series [17] was 4 pmol/min/mg throughout. Besides, the microsomal CLint at 25 µM in series [18] is 11 µL/min/mg.
`CS(=O)(=O)NC(=O)[C@H](Cc1ccccc1)NC(=O)OCc1ccccc1`: the values for the half-life at 100 µM in series [19] and in series [25] were 6.9 h and 26.7 h, respectively. Also, the Papp B→A at 100 µM in [20] came out at 3 ×10⁻⁶ cm/s. Besides, the Drug uptake in series [21] came out at 77 pmol/min/mg; in series [22] it was 90 pmol/min/mg. The microsomal CLint at 100 µM in series [23] was found to be 17 µL/min/mg. The Papp A→B at 100 µM in series [24] came out at 6 ×10⁻⁶ cm/s.
Turning to `O=C(N[C@@H](Cc1ccccc1)C(=O)NO)OCc1ccccc1`, the Papp A→B at 25 µM in the series “in vitro [12]” was found to be 60 ×10⁻⁶ cm/s. The half-life at 25 µM in series [13] is 0.06 h; in series [14], 7.9 h. This compound also yielded a Papp B→A at 25 µM in the series “in vitro [15]” of 45 ×10⁻⁶ cm/s. The Drug uptake in series [16] was 4 pmol/min/mg; in series [17] it was 5 pmol/min/mg. In [18], the microsomal CLint at 25 µM is 23 µL/min/mg.
Take `O=C(N[C@@H](Cc1ccccc1)C(=O)NNC(=O)c1ccccc1)OCc1ccccc1`: the efflux ratio at 25 µM in the series “in vitro [11]” came out at 1.3. This compound returned an apparent permeability from apical to basolateral (Papp A→B) at 25 µM in the series “in vitro [12]” of 11 ×10⁻⁶ cm/s. Moreover, the half-life at 25 µM was 0.31 h in [13] and 9.9 h in [14]. In the series with PepT1, the uptake ratio at 25 µM was 0.8. Besides, the apparent permeability from basolateral to apical (Papp B→A) at 25 µM in the series “in vitro [15]” came out at 14 ×10⁻⁶ cm/s. The Drug uptake in series [16] was 156 pmol/min/mg; in [17], 127 pmol/min/mg. For the same compound, the microsomal CLint at 25 µM in series [18] came to 65 µL/min/mg.
Take `O=C(N[C@@H](Cc1ccccc1)c1nnc(-c2ccccc2)o1)OCc1ccccc1`: the half-life at 25 µM was 8.7 h in [13] and 11.2 h in series [14]. The Drug uptake in [16] was found to be 1128 pmol/min/mg; in series [17], 1082 pmol/min/mg. The microsomal CLint at 25 µM in series [18] is 287 µL/min/mg.
In the case of `NC(=O)[C@H](Cc1ccccc1)NC(=O)[C@@H](N)Cc1ccccc1` (H-Phe-Phe-NH2), the Drug recovery in the series on Plasma [1] is 1%; with Plasma [10] it was 22%. Further, the microsomal CLint in [5] stood at 103 µL/min/mg; in series [7], 97.3 µL/min/mg.
